Data on 10 molecules can be found in ChEMBL document CHEMBL4619796, “Discovery of 3-Quinazolin-4(3H)-on-3-yl-2,N-dimethylpropanamides as Orally Active and Selective PI3Kα Inhibitors” (ACS Med Chem Lett, 2020).

Active and inactive are the calls of the source. The rule behind the calls is not given here.

The species entered for data set [1] is Homo sapiens. Briefly: Selectivity ratio of IC50 for PI3Kbeta (unknown origin) using PIP2:3PS peptide as substrate preincubated for 15 mins followed by ATP addition at Km concentration and further incubated for 120 mins by ADP-Glo assay to IC50 for PI3Kalpha (unknown origin) using PIP2:3PS peptide as substrate preincubated for 15 mins followed by ATP addition at Km concentration and further incubated for 150 mins by ADP-Glo assay. In general terms: In ADP-Glo the light output rises with the ADP produced.

Data set [2] is filed under the species Homo sapiens. Briefly: Selectivity ratio of IC50 for PI3Kgamma (unknown origin) using PIP2:3PS peptide as substrate preincubated for 15 mins followed by ATP addition at Km concentration and further incubated for 120 mins by ADP-Glo assay to IC50 for PI3Kalpha (unknown origin) using PIP2:3PS peptide as substrate preincubated for 15 mins followed by ATP addition at Km concentration and further incubated for 150 mins by ADP-Glo assay.

Data set [3] addresses Phosphatidylinositol 4,5-bisphosphate 3-kinase catalytic subunit alpha isoform (Homo sapiens, UniProt P42336). Kind of data set: Inhibition of PI3Kalpha (unknown origin) using PIP2:3PS peptide as substrate preincubated for 15 mins followed by ATP addition at Km concentration and further incubated for 150 mins by ADP-Glo assay.
Data set [4] can be described thus: Inhibition of PI3K in human MCF7 cells assessed as reduction in AKT phosphorylation at residue S473 incubated for 2 hrs followed by insulin addition by ELISA. Format: cell-based. The note with it: MCF7, 2 h. (In general: ELISA stands for enzyme-linked immunosorbent assay.)
The species named for data set [5] is Homo sapiens. Kind of data set: Selectivity ratio of IC50 for PI3Kdelta (unknown origin) using PIP2:3PS peptide as substrate preincubated for 15 mins followed by ATP addition at Km concentration and further incubated for 120 mins by ADP-Glo assay to IC50 for PI3Kalpha (unknown origin) using PIP2:3PS peptide as substrate preincubated for 15 mins followed by ATP addition at Km concentration and further incubated for 150 mins by ADP-Glo assay.

Data set [6] in a line: Dose normalized AUC (0 to last) in BALB/c mouse at 10 mg/kg, po by HPLC analysis. The note with it: in vivo. Format: ADME, organism-based.
The nature of data set [7]: Cmax in BALB/c mouse at 10 mg/kg, po by HPLC analysis. Format: ADME, organism-based. Set-up: dose 10 mg/kg, route oral. The settings on record: in vivo.
For data set [8], the system named is BT-474. Kind of data set: Antitumor activity against PI3KCA mutant human BT474 cells xenografted in BALB/c nude mouse assessed as tumor growth inhibition at 10 to 20 mg/kg, po administered once daily for 21 days by caliper method. Format: functional, organism-based. In outline: (§1)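 BT-474 (PIK3CA mutant human breast ductal carcinoma) subcutaneous xenografts in Balb/c nude mice. Oral dosing once daily for 21 days. Vehicle 0.5% MC + 0.2% Tween 80. Read-out is tumor growth inhibition.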

The nature of data set [9]: Toxicity in BALB/c nude mouse xenografted with PI3KCA mutant human BT474 cells at 30 mg/kg, po administered once daily. Format: organism-based, BT-474. The settings on record: in vivo. In outline:
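Balb/c nude mice bearing BT-474 subcutaneous xenografts. Oral dosing at 30 mg/kg once daily.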

The nature of data set [10]: Clearance in BALB/c mouse at 1 mg/kg, […] by HPLC analysis. Format: ADME, organism-based. The settings on record: in vivo.
A short description of data set [11]: Oral bioavailability in BALB/c mouse at 10 mg/kg by HPLC analysis. Format: ADME, organism-based. The note with it: in vivo.
The test system of data set [12] is BT-474. Kind of data set: Antitumor activity against PI3KCA mutant human BT474 cells xenografted in BALB/c nude mouse assessed as tumor growth inhibition at 30 mg/kg, po administered once daily for 21 days by caliper method relative to control. Format: functional. The note with it: BT-474, po, 504 h, read-out: TGI. In outline: as §1
Background: In xenograft studies the graft and the host belong to different species.

Another data set deals with SK-OV-3. Briefly: Antitumor activity against human SKOV3 cells xenografted in BALB/c nude mouse assessed as tumor growth inhibition at 10 to 100 mg/kg, po via gavage administered once daily and measured after 28 days by caliper method. Format: functional, organism-based. In outline:
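SKOV-3 ovarian carcinoma subcutaneous xenografts in mice. Oral gavage once daily for 28 days at 10, 30 and 100 mg kg–1 day–1. Read-out is tumor growth inhibition.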

For data set [13], the system named is BT-474. Briefly: Antitumor activity against PI3KCA mutant human BT474 cells xenografted in BALB/c nude mouse assessed as tumor growth inhibition at 30 mg/kg, po administered once daily and measured after 30 days by caliper method relative to control. The note with it: BT-474, po, 720 h, read-out: TGI. Format: functional.

For orientation: IC50 means the concentration that inhibits the measured activity by half. One may read the Cmax as the maximum level reached in the sampled fluid or tissue. Broadly, the CL/F is the apparent clearance, not corrected for the fraction that reaches the circulation. By bioavailability is commonly meant dose-corrected exposure relative to a reference, in per cent. Read a low bioavailability as poor availability.

Chain of Phosphatidylinositol 4,5-bisphosphate 3-kinase catalytic subunit alpha isoform (P42336 whole entry, canonical isoform): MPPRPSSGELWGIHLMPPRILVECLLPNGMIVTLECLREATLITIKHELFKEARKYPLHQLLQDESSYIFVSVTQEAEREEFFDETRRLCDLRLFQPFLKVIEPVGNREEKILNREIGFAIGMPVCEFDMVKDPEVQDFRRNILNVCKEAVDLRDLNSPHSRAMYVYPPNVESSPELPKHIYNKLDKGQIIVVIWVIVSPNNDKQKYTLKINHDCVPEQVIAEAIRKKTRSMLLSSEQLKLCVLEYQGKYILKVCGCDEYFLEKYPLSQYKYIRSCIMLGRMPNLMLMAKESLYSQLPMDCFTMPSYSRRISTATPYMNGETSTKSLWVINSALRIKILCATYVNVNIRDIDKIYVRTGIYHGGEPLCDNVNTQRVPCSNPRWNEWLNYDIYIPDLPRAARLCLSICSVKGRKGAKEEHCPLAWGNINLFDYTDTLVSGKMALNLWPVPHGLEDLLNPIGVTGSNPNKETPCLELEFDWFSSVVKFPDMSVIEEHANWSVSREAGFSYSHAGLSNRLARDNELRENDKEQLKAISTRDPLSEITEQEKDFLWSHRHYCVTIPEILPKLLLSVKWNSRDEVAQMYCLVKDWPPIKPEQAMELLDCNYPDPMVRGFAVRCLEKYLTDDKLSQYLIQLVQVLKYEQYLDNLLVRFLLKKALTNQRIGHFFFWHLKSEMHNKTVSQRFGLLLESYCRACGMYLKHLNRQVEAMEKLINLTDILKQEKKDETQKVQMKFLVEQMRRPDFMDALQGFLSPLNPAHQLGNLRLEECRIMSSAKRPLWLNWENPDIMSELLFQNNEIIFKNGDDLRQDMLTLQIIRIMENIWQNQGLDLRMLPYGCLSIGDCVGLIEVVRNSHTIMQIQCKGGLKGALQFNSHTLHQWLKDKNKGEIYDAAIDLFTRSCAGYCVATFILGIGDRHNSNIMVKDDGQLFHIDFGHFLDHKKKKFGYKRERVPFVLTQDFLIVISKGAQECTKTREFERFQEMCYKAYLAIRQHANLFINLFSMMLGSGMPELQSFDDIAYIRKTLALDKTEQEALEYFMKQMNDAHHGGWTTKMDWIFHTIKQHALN

For the molecule `COCCNC(=O)[C@H](C)Cn1cnc2ccc(-c3cnc(OC)c(NS(=O)(=O)c4ccc(F)cc4Cl)c3)cc2c1=O`, the Ratio IC50 in the data set listed under Homo sapiens [1] stood at 229; in the data set filed under Homo sapiens [2] it was 9.22; in the data set listed under Homo sapiens [5], 6.06. In addition, the IC50 came out at 4.9 nM in data set [3] and 72 nM in [4]. Further, the AUClast/dose in data set [6] is 723 nM.hr/(mg/kg). This molecule also registered a Cmax in data set [7] of 9.13 µM.
`CNC(=O)[C@H](C)Cn1cnc2ccc(-c3cnc(OC)c(NS(=O)(=O)c4cccc(Cl)c4Cl)c3)cc2c1=O`: the Ratio IC50 in the data set filed under Homo sapiens [1] turned out to be 175; in the data set filed under Homo sapiens [2], 8.87; in the data set listed under Homo sapiens [5], 11.6. The TGI entry in the data set with BT-474 [8] was “inactive”. For the same molecule, the IC50 in [3] was 1.1 nM; in [4], 0.45 nM. Besides, the Activity entry in [9] is given as “Toxic”. The same molecule displayed an AUClast/dose in data set [6] of 5700 nM·h. This molecule also gave a Cmax in [7] of 24 µM.
`CNC(=O)[C@H](C)Cn1cnc2ccc(-c3cnc(OC)c(NS(=O)(=O)c4cccc(C(F)(F)F)c4)c3)cc2c1=O`: the Ratio IC50 was 155 in the data set listed under Homo sapiens [1], 10.4 in the data set filed under Homo sapiens [2] and 5.79 in the data set listed under Homo sapiens [5]. In data set [10], the apparent clearance (CL/F) was found to be 9 mL/min/kg. The figures for the IC50 in data set [3] and in data set [4] were 4.4 nM and 87.1 nM, respectively. In data set [11], the bioavailability turned out to be 9%. This molecule showed an AUClast/dose in data set [6] of 2020 nM·h. In addition, the concentration in data set [7] peaked (Cmax) at 24.7 µM. The inhibition in vivo at 30 mg/kg with BT-474 [12] is 41.1%.
For the molecule `COc1ncc(-c2ccc3ncn(C[C@@H](C)C(=O)NC4CCC4)c(=O)c3c2)cc1NS(=O)(=O)c1ccc(F)cc1Cl`, the Ratio IC50 in the data set filed under Homo sapiens [1] came out at 186; in the data set listed under Homo sapiens [2], 3.27; in the data set listed under Homo sapiens [5] it was 2.12. In addition, the 50% inhibitory concentration (IC50) was 8.4 nM in data set [3] and 80.4 nM in data set [4]. In [6], this molecule came in with an AUClast/dose of 302 nM·h. This molecule also came in with a Cmax in data set [7] of 4.73 µM.
As for `CNC(=O)[C@H](C)Cn1cnc2ccc(-c3cnc(OC)c(NS(=O)(=O)c4ccc(Cl)cc4Cl)c3)cc2c1=O`, the results for the Ratio IC50 in the data set filed under Homo sapiens [1], in the data set listed under Homo sapiens [2] and in the data set filed under Homo sapiens [5] were 131, 10.8 and 5.38, respectively. The TGI entry in the data set with BT-474 [8] is “inactive”. Further, the IC50 turned out to be 2.1 nM in data set [3] and 13.4 nM in data set [4]. Moreover, the Activity entry in [9] is listed as “Toxic”. Also, the AUClast/dose in [6] was found to be 6260 nM·h. This molecule also came in with a Cmax in [7] of 37 µM.
Turning to `COc1ncc(-c2ccc3ncn(C[C@@H](C)C(N)=O)c(=O)c3c2)cc1NS(=O)(=O)c1ccc(F)cc1Cl`, the Ratio IC50 was determined as 83.2 in the data set listed under Homo sapiens [1], 7.38 in the data set filed under Homo sapiens [2] and 5.03 in the data set filed under Homo sapiens [5]. In addition, the CL/F in data set [10] amounted to 9.8 mL/min/kg. Also, the IC50 in data set [3] came to 2 nM; in data set [4], 17.1 nM. In [11], this molecule registered a bioavailability of 56.2%. For the same molecule, in [6], the AUClast/dose was 1631 nM.hr/(mg/kg). The TGI result in the data set with SK-OV-3 was “inactive”. Moreover, in data set [7], the highest concentration (Cmax) amounted to 4.45 µM.
`CNC(=O)[C@H](C)Cn1cnc2ccc(-c3cnc(OC)c(NS(=O)(=O)c4ccc(F)cc4)c3)cc2c1=O`: the Ratio IC50 came out at 106 in the data set listed under Homo sapiens [1], 12.3 in the data set filed under Homo sapiens [2] and 9.16 in the data set listed under Homo sapiens [5]. The IC50 in data set [3] came to 3.4 nM; in data set [4] it was 19 nM. The molecule further yielded an AUClast/dose in data set [6] of 1370 nM·h. Moreover, the peak concentration (Cmax) in [7] was 5 µM.
With `Cc1nc(NC(=O)N2CCC[C@H]2C(N)=O)sc1-c1ccnc(C(C)(C)C(F)(F)F)c1` [ALPELISIB], the inhibition in vivo at 30 mg/kg in the data set on BT-474 [13] amounted to 80.2%.
Take `COc1ncc(-c2ccc3ncn(C[C@@H](C)C(=O)NCCF)c(=O)c3c2)cc1NS(=O)(=O)c1ccc(F)cc1Cl`: the figures for the Ratio IC50 in the data set filed under Homo sapiens [1], in the data set listed under Homo sapiens [2] and in the data set filed under Homo sapiens [5] were 162, 7.41 and 7.61, respectively. The IC50 in [3] worked out at 2.5 nM; in data set [4], 67.4 nM.
As for `COc1ncc(-c2ccc3ncn(C[C@@H](C)C(=O)NC(C)C)c(=O)c3c2)cc1NS(=O)(=O)c1ccc(F)cc1Cl`, the Ratio IC50 worked out at 107 in the data set listed under Homo sapiens [1], 9.87 in the data set listed under Homo sapiens [2] and 3.41 in the data set listed under Homo sapiens [5]. Also, the IC50 was 6.9 nM in data set [3] and 61.5 nM in data set [4].
